The source of these data is ChEMBL document CHEMBL3797027, “Potent anti-proliferative actions of a non-diuretic glucosamine derivative of ethacrynic acid” (Bioorg Med Chem Lett, 2016).

The source made the active and inactive calls. The calls are words filed in the database; no cut-off is given here. Some results are limits rather than exact numbers.

Data set [1] is described as follows: Cytotoxic activity against human MCF10A cells assessed as inhibition of cell proliferation incubated for 72 hrs by MTT assay. The conditions noted are these: mcf-10a. It counts as cell-based. The method, boiled down: (§1)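 MTT cell survival assay. IC50 is the concentration that inhibits tumour cell proliferation by 50%, read from cell survival curves. Values are given as mean ± SD of three independent experiments.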
On the technique in general: Tetrazolium assays rely on reduction of a dye to a coloured formazan, in cell work by metabolically active cells.

The subject of data set [2] is MDA-MB-231. Put plainly: Cytotoxic activity against human MDA-MB-231 cells assessed as inhibition of cell proliferation incubated for 72 hrs by MTT assay. The data set is classed as functional, cell-based. An outline of the steps: as §1
A short description of data set [3]: Cytotoxic activity against human HCT116 cells assessed as inhibition of cell proliferation incubated for 72 hrs by MTT assay. It counts as functional, cell-based. The conditions noted are these: HCT-116, 72 h. The method, boiled down: as §1
Data set [4] can be described thus: Cytotoxic activity against human H1299 cells assessed as inhibition of cell proliferation incubated for 72 hrs by MTT assay. The data set is classed as functional, cell-based. The conditions noted are these: NCI-H1299, 72 h. The method, boiled down: as §1
Data set [5] relates to HT-29. The data set can be described thus: Cytotoxic activity against human HT-29 cells assessed as inhibition of cell proliferation incubated for 72 hrs by MTT assay. It counts as functional, cell-based. The conditions noted are these: HT-29, 72 h. The method, boiled down:
as §1

Data set [6] has as its system MCF7. Put plainly: Cytotoxic activity against human MCF7 cells assessed as inhibition of cell proliferation incubated for 72 hrs by MTT assay. The data set is classed as functional, cell-based. The conditions noted are these: MCF7, 72 h. The method, boiled down: as §1
Data set [7] is described as follows: Cytotoxic activity against human SKBR3 cells assessed as inhibition of cell proliferation incubated for 72 hrs by MTT assay. The data set is classed as functional, cell-based. The conditions noted are these: SK-BR-3, 72 h. An outline of the steps:
as §1

Data set [8] in a line: Cytotoxic activity against human SF188 cells assessed as inhibition of cell proliferation incubated for 72 hrs by MTT assay. The conditions noted are these: SF-188, 72 h. It counts as functional, cell-based. An outline of the steps:
as §1

The nature of data set [9]: Cytotoxic activity against human HT1080 cells assessed as inhibition of cell proliferation incubated for 72 hrs by MTT assay. The data set is classed as functional, cell-based. The conditions noted are these: HT-1080, 72 h. An outline of the steps:
as §1

Data set [10] is described as follows: Cytotoxic activity against human GBM10 cells assessed as inhibition of cell proliferation incubated for 72 hrs by MTT assay. It counts as functional, cell-based. The conditions noted are these: GBM10, 72 h. An outline of the steps: as §1
The test system of data set [11] is MDA-MB-468. The data set can be described thus: Cytotoxic activity against human MDA-MB-468 cells assessed as inhibition of cell proliferation incubated for 72 hrs by MTT assay. It counts as functional, cell-based. The conditions noted are these: MDA-MB-468, 72 h. An outline of the steps: as §1
Data set [12] concerns Mus musculus. The data set can be described thus: Toxic diuretic effect in 12 hrs fasted CD1 mouse assessed as increase in urine output at 10 mg/kg, ip measured 0 to 6 hrs post dose relative to untreated control. The data set is classed as toxicity, organism-based. The conditions noted are these: in vivo. An outline of the steps:
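Female CD-1 mice fasted 12 h, then given compound IP at 10 mg/kg in PEG/EtOH/H2O (54:14:32). Vehicle control group included. Mice were housed singly in metabolic cages with free access to water. Voided urine was collected in graduated tubes under the cages over 0–6 h and 6–24 h after injection.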

Turning to `N[C@H]1C(O)O[C@H](CO)[C@@H](O)[C@@H]1O` (stereo partly drawn) [GLUCOSAMINE], the Activity entry in [1] is given as “Non-toxic”. In addition, in data set [2], the “growth inhibition (GI)” value was “inactive”.
With `C=C(CC)C(=O)c1ccc(OCC(=O)O)c(Cl)c1Cl` [ETHACRYNIC ACID], the IC50 (in general, the point on the concentration scale where inhibition reaches its midpoint) in [3] was determined as 30.2 µM; in data set [4], 44.3 µM; in data set [5] it was 62.4 µM; in [6], 28.9 µM; in data set [7], 34.2 µM; in [8] it was 31.7 µM. Besides, the IC50 is 54.5 µM in data set [9]; 29.9 µM in data set [10]; 81.5 µM in [11]; 45.2 µM in data set [2] (MDA-MB-231, 72 h). For the same molecule, the “fold change (FC)” value in [12] is listed as “<= 6”.
